According to ChEMBL document CHEMBL1145604, “Fragment-based discovery of hepatitis C virus NS5b RNA polymerase inhibitors” (Bioorg Med Chem Lett, 2008):

Tests used:
[1] = Inhibition of HCV NS5b RNA polymerase assessed as [3H]UTP incorporation into RNA; set-up: species or system Hepacivirus hominis
Method in brief: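 NS5B570n-BK (200 nM) with poly-A:oligo U₁₆ template:primer (8.4 µg/mL), 2.1 µCi tritiated UTP, 1 µM ATP, CTP, GTP in 40 mM Tris-HCl pH 8.0, NaCl, 4 mM DTT, 4 mM MgCl₂; compound serially diluted in DMSO. 2 h at 30 °C, TCA stop, filtration, scintillation counting. IC50 from duplicate means.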

[2] = tested on: Hepatitis C virus; assay: Antiviral activity against Hepatitis C virus by replicon assay; format: functional, organism-based, Hepacivirus hominis
[3] = Binding affinity to HCV NS5b RNA polymerase by SPR assay; set-up: species or system Hepacivirus hominis

| IC50 [1] | EC50 [2] | Kd [3] | SMILES |
| --- | --- | --- | --- |
| 7.5 µM |  |  | C[C@@H]1C[C@H](C)CN(C(=O)c2cc(Br)ccc2NS(C)(=O)=O)C1 |
| 1 µM | 22.8 µM |  | C[C@@H]1C[C@H](C)CN(C(=O)c2cc(Br)ccc2NC(=O)CCC(=O)O)C1 |
| 0.25 µM | 8.7 µM | 1.02 µM | C[C@@H]1C[C@H](C)CN(C(=O)c2cc(Br)ccc2NC(=O)CNC(=O)c2ccco2)C1 |
| 0.43 µM | 5.7 µM | 0.57 µM | C[C@@H]1C[C@H](C)CN(C(=O)c2cc(Br)ccc2NC(=O)CNC(=O)c2cccnc2)C1 |
| 190 µM |  | 36 µM | C[C@@H]1CN(C(=O)c2cc(Br)ccc2N)C[C@H](C)O1 |
| 0.13 µM | 5.5 µM | 0.54 µM | C[C@@H]1C[C@H](C)CN(C(=O)c2cc(Br)ccc2NC(=O)CNC(=O)c2ccccc2)C1 |
| 0.35 µM | 12.9 µM | 1.28 µM | C[C@@H]1C[C@H](C)CN(C(=O)c2cc(Br)ccc2NC(=O)[C@@H]2CCCN2C(=O)c2cccnc2)C1 |
| 170 µM |  | 192 µM | CC1CCCN(C(=O)c2cc(Br)ccc2N)C1 (stereo not given) |
| > 500 µM |  |  | Nc1ccc(Br)cc1C(=O)N1CCCC1 |
| 11 µM |  | 1.7 µM | CC(=O)Nc1ccc(Br)cc1C(=O)N1C[C@H](C)C[C@H](C)C1 |
| > 500 µM |  |  | Nc1ccc(Br)cc1C(=O)N1CCOCC1 |
| 0.4 µM | 6.1 µM | 0.3 µM | C[C@@H]1C[C@H](C)CN(C(=O)c2cc(Br)ccc2NC(=O)CCC(=O)N(C)C)C1 |
| > 500 µM |  |  | Nc1ccc(Br)cc1C(=O)N1CCCCC1 |
| 9 µM |  |  | C[C@@H]1C[C@H](C)CN(C(=O)c2cc(Br)ccc2NC(=O)CCCC(=O)O)C1 |
| 0.6 µM | 5.6 µM | 0.46 µM | C[C@@H]1C[C@H](C)CN(C(=O)c2cc(Br)ccc2NC(=O)NCC(=O)N(C)C)C1 |
| > 500 µM |  |  | CC(C)NC(=O)c1cc(Br)ccc1NC(=O)CCC(=O)O |
| 4.3 µM |  | 9.4 µM | C[C@@H]1C[C@H](C)CN(C(=O)c2cc(Br)ccc2NC(=O)CCC(N)=O)C1 |

| IC50 [1] | EC50 [2] | Kd [3] | SMILES |
| --- | --- | --- | --- |
| > 500 µM |  |  | Nc1ccc(Br)cc1C(=O)NCc1ccccc1 |
| 0.17 µM | 4.6 µM | 0.37 µM | Cc1cc(CNC(=O)Nc2ccc(Br)cc2C(=O)N2C[C@H](C)C[C@H](C)C2)nn1C |
| 533 µM |  |  | O=C(O)CCC(=O)Nc1ccc(Br)cc1C(=O)N1CCSCC1 |
| 17 µM |  |  | C[C@@H]1C[C@H](C)CN(C(=O)c2cc(Br)ccc2N)C1 |
| 11 µM |  |  | C[C@@H]1C[C@H](C)CN(C(=O)c2cc(Br)ccc2NC(=O)CC(=O)N(C)C)C1 |
| 0.44 µM | 4.3 µM | 0.97 µM | C[C@@H]1C[C@H](C)CN(C(=O)c2cc(Br)ccc2NC(=O)CCC(=O)c2cccs2)C1 |
| > 500 µM |  |  | O=C(O)CCC(=O)Nc1ccc(Br)cc1C(=O)NCC1CCCCC1 |
| 0.25 µM | 7.4 µM |  | C[C@@H]1C[C@H](C)CN(C(=O)c2cc(Br)ccc2NC(=O)CCC(=O)N2CCOCC2)C1 |
| 178 µM |  |  | Nc1ccc(Br)cc1C(=O)Nc1ccccc1Cl |
| 0.59 µM | 7.9 µM | 1.04 µM | C[C@@H]1C[C@H](C)CN(C(=O)c2cc(Br)ccc2NC(=O)CCC(=O)c2cccnc2)C1 |
| 132 µM |  | 210 µM | Nc1ccc(Br)cc1C(=O)N1CCc2ccccc2C1 |
| 0.36 µM | 6.9 µM | 0.35 µM | Cc1cnc(CNC(=O)Nc2ccc(Br)cc2C(=O)N2C[C@H](C)C[C@H](C)C2)cn1 |
| 2.1 µM |  |  | COC(=O)CCC(=O)Nc1ccc(Br)cc1C(=O)N1C[C@H](C)C[C@H](C)C1 |
| 1.03 µM | 3.7 µM | 0.15 µM | C[C@@H]1C[C@H](C)CN(C(=O)c2cc(Br)ccc2NC(=O)[C@@H]2C[C@@H](O)CN2C(=O)c2ccco2)C1 |
| 0.54 µM |  | 1.85 µM | C[C@@H]1C[C@H](C)CN(C(=O)c2cc(Br)ccc2NC(=O)CCC(=O)c2ccccn2)C1 |
| 1 µM | 4.9 µM | 0.8 µM | C[C@@H]1C[C@H](C)CN(C(=O)c2cc(Br)ccc2NC(=O)NCc2ccc(N(C)C)cc2)C1 |
